Published values collected from several papers.
EGFR L858R/T790M: Epidermal growth factor receptor (EGFR, Homo sapiens, UniProt P00533, L858R/T790M)
EGFR G719S: Epidermal growth factor receptor (EGFR, Homo sapiens, UniProt P00533, G719S)
EGFR G719C: Epidermal growth factor receptor (EGFR, Homo sapiens, UniProt P00533, G719C)
EGFR L861Q: Epidermal growth factor receptor (EGFR, Homo sapiens, UniProt P00533, L861Q)
EGFR A750P/del747-749: Epidermal growth factor receptor (EGFR, Homo sapiens, UniProt P00533, A750P/del747-749)
EGFR: Epidermal growth factor receptor (EGFR, Homo sapiens, UniProt P00533)
EGFR del746-750: Epidermal growth factor receptor (EGFR, Homo sapiens, UniProt P00533, del746-750)
EGFR T790M: Epidermal growth factor receptor (EGFR, Homo sapiens, UniProt P00533, T790M)
EGFR L858R: Epidermal growth factor receptor (EGFR, Homo sapiens, UniProt P00533, L858R)

SMILES	target	assay	setting	remaining binding
Cc1cnn2ncc(-c3ccnc(N(C)C)n3)c2c1	EGFR L858R/T790M	binding	1 µM	100%
O=C(Nc1cccnn1)N1CC(C/C=C/c2cncc(Oc3ccc(C(F)(F)F)cn3)n2)C1	EGFR G719S	cell-free assay, competition with immobilised ligand	1 µM	100%
O=C(NCC1CCOCC1)c1n[nH]cc1NC(=O)c1c(F)cccc1F	EGFR G719C	binding, competition with immobilised ligand	1 µM	100%
COc1ncc2cc3ccccc3nc2c1C#N	EGFR G719S	cell-free assay, competition with immobilised ligand	5 µM	95%
c1cnn2ncc(-c3ccnc(N4CCC45COC5)n3)c2c1	EGFR G719C	binding	1 µM	100%
O=C(c1ccc(Nc2ncc(Cl)c(-c3ccc(Cl)s3)n2)cc1)N1CCC(N2CCCC2)CC1	EGFR L858R/T790M	binding, competition with immobilised ligand	1 µM	49%
CN(C)c1ncc(F)c(-c2cnn3ncccc23)n1	EGFR L861Q	binding	1 µM	100%
CNC(=O)[C@@H]1CC[C@@H](n2c(-c3ccc4cnccc4c3)nc3ccc(C(=O)NCc4cccc(C(N)=O)c4)cc32)C1	EGFR G719S	binding, competition with immobilised ligand	1 µM	100%
F[C@@H]1CCN(c2nccc(-c3cnn4ncccc34)n2)C1	EGFR L858R/T790M	binding	1 µM	100%
CCCOc1ccc([C@@H]2[C@@H](C(=O)O)[C@H](c3ccc4c(c3)OCO4)CN2CC(=O)Nc2c(CC)cccc2CC)cc1	EGFR L861Q	cell-free assay, competition with immobilised ligand	1 µM	100%
C[C@@H]1CCN(c2nccc(-c3cnn4ncccc34)n2)C1	EGFR L861Q	binding	1 µM	92%
O=C(NCCCN1CCOCC1)c1ccc(Nc2ncc(Cl)c(-c3ccc(Cl)s3)n2)cc1	EGFR L861Q	binding, competition with immobilised ligand	1 µM	100%
COc1cccc(CNC(=O)c2nc3scc(COCc4ccc(C(=O)O)cc4)c3c(=O)[nH]2)c1	EGFR A750P/del747-749	cell-free assay, competition with immobilised ligand	1 µM	76%
C[C@@H]1CN(c2ccc3ncc(-c4ccc5[nH]nc(C6CC6)c5c4)n3n2)C[C@H](C)O1	EGFR	binding, competition with immobilised ligand	0.5 µM	31%
O=C(c1ccc(Nc2nccc(-c3cc4ccccc4s3)n2)cc1)N1CCC(N2CCCC2)CC1	EGFR del746-750	binding, competition with immobilised ligand	1 µM	100%
Nc1ncc2c(n1)-c1c([nH]c3ccc(C#CC4CC4)cc13)CCCC2	EGFR G719S	binding, competition with immobilised ligand	1 µM	98%
Cc1cnc(Nc2ccc(C(=O)N3CCC(N4CCCC4)CC3)cc2)nc1-c1cc2ccccc2s1	EGFR L858R/T790M	binding, competition with immobilised ligand	1 µM	59%
COc1cnc(Nc2cccc(S(N)(=O)=O)c2)nc1N1CCN(c2ccccc2)C(=O)C1	EGFR T790M	binding, competition with immobilised ligand	1 µM	92%

SMILES	target	assay	setting	remaining binding
CN1CCN(c2ccc(Nc3nccc(-c4ccccc4)n3)cc2C(F)(F)F)CC1	EGFR L858R/T790M	binding	10 µM	93%
CN(C)c1nccc(-c2cnn3ncccc23)n1	EGFR L858R/T790M	binding	1 µM	100%
c1cncc(-c2cccc(Nc3nccc(NC4CCCCC4)n3)c2)c1	EGFR del746-750	binding, competition with immobilised ligand	10 µM	38%
O=C(NCCCN1CCOCC1)c1ccc(Nc2nccc(-c3cc4ccccc4s3)n2)cc1	EGFR G719S	binding, competition with immobilised ligand	1 µM	100%
CN(C)C(=O)Cn1cc(-c2nc(C3(c4ccc(-c5cnc(N)nc5)cc4)CC3)no2)cn1	EGFR L861Q	cell-free assay, competition with immobilised ligand	1 µM	100%
CN1CCN(c2ccc(Nc3nccc(-c4cccc([N+](=O)[O-])c4)n3)cc2C(F)(F)F)CC1	EGFR L861Q	binding	10 µM	96%
CCN(CC)Cc1cc(Nc2ccnc3cc(Cl)ccc23)ccc1O	EGFR	cell-free assay, competition with immobilised ligand	0.1 µM	100%
CN(c1nccc(-c2cnn3ncccc23)n1)C1CC1	EGFR L858R/T790M	binding	1 µM	100%
O=C(Nc1c[nH]nc1C(=O)NC1CCNCC1)c1cc(F)cc(F)c1	Epidermal growth factor receptor (EGFR, Homo sapiens, UniProt P00533, del747-752/P753S)	binding, competition with immobilised ligand	1 µM	100%
O=C(Nc1ccc(Oc2ccc(F)cc2)cc1)N1CCc2ncccc2[C@H]1c1ccc(F)cc1	EGFR T790M	cell-free assay, competition with immobilised ligand	1 µM	87%
O=C(c1ccc(Nc2ncc(Cl)c(-c3cc4ccccc4s3)n2)cc1)N1CCC(N2CCCC2)CC1	EGFR A750P/del747-749	binding, competition with immobilised ligand	1 µM	86%
CNC(=O)c1ccc(Nc2ncc(C(F)(F)F)c(NCc3nccnc3N(C)S(C)(=O)=O)n2)cc1	EGFR L861Q	cell-free assay, competition with immobilised ligand	0.1 µM	100%
CN(CCCC(F)(F)F)c1nccc(-c2cnn3ncccc23)n1	EGFR L858R/T790M	binding	1 µM	100%
C[C@H](c1cccc(C#N)c1)n1cc(Cl)cc(C(N)=O)c1=N	EGFR L858R	cell-free assay, competition with immobilised ligand	1 µM	86%
COc1cnc(Nc2cccc(S(N)(=O)=O)c2)nc1N1CCN(c2ccccc2)CC1	EGFR A750P/del747-749	binding, competition with immobilised ligand	1 µM	100%
CS(=O)(=O)NCC[C@H](NC(=O)c1cncc2c1cnn2-c1ccc(F)cc1)c1ccnc(S(C)(=O)=O)c1	EGFR L858R	cell-free assay, competition with immobilised ligand	1 µM	83%
CCN1CCN(Cc2ccc(C(=O)Nc3ccc(C)c(Oc4ccc5c(c4)CC(=O)N5)c3)cc2C(F)(F)F)CC1	Epidermal growth factor receptor (EGFR, Homo sapiens, UniProt P00533, del752-759)	binding, competition with immobilised ligand	1 µM	100%
